In PubChem BioAssay:
Active and inactive are the calls of the source.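 Rule for the calls, unless noted: active = GFP response above 150% of the DMSO level; inconclusive = fewer than 70 events counted for a yeast strain; inactive = the rest.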

Tests used:
[1] = hit retest on RPL19A-GFP reporter strain – cell-based, S. cerevisiae, flow cytometry, cherry picks, mother/daughter gates, confirmation (AID 2270;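 active = GFP response below 50% of the DMSO control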); settings: 3 h, at 10 µM, stronger effect = lower value, 100 = same GFP as DMSO wells
[2] = yeast TOR pathway reporter LAP4-GFP change – cell-based, cherry picks, flow cytometry, mother/daughter gates, confirmation (AID 2271;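 active = GFP response above 150% of the DMSO control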;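 note: ratio of sample to DMSO plate mean so 100% equals DMSO level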); settings: S. cerevisiae LAP4-GFP strain, 3 h, at 10 µM, stronger effect = higher value, 100 means same as DMSO control
Procedure, shortened: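 Material: Alexa 633-stained baker's yeast GFP-fusion strain; Compound dosing: single test-compound dose, 10 µM final; Incubation: 30 °C, 3 h compound incubation, rotating; Detection: HT flow cytometry, GFP fluorescence channel; Control set: positive rapamycin (400 ng/mL), negative DMSO.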

[3] = TOR pathway reporter MEP2-GFP, retest of hits – S. cerevisiae, flow cytometry GFP, cherry picks, confirmation (AID 2272;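 active = GFP response above 150% of the DMSO control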;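 note: ratio of well signal to plate DMSO mean so 100% equals DMSO level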); settings: S. cerevisiae MEP2-GFP strain, 3 h, at 10 µM, stronger effect = higher value
[4] = yeast AGP1-GFP fluorescence change, single-dose – cell-based, flow cytometry, S. cerevisiae, cherry picks, confirmation (AID 2273);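 note: median GFP channel fluorescence over the whole cell population gate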; settings: S. cerevisiae AGP1-GFP strain, 3 h, at 10 µM
[5] = TOR pathway CIT2 reporter hit retest – S. cerevisiae, GFP fusion, cherry picks, mother/daughter gates, confirmation (AID 2274); settings: S. cerevisiae CIT2-GFP strain, flow cytometry, 3 h, at 10 µM, stronger effect = higher value
[6] = measured here: daughter cell gate
[7] = measured here: mother cell gate
[8] = measured here: daughter cell gate response
[9] = measured here: mother cell gate response

| SMILES | GFP response vs DMSO [1] | GFP response vs DMSO [1, 6] | GFP response vs DMSO [1, 7] | GFP response relative to DMSO [2] | GFP response relative to DMSO [2, 8] | GFP response relative to DMSO [2, 9] | GFP response vs DMSO [3] | GFP response, % of DMSO [4] | GFP response, % of DMSO [5] | GFP response, % of DMSO [5, 6] | GFP response, % of DMSO [5, 7] |
| --- | --- | --- | --- | --- | --- | --- | --- | --- | --- | --- | --- |
| Nc1ccc(S(=O)(=O)c2ccccc2)nc1 | 103% (inactive) | 104% | 104% | 99.8% (inactive) | 98.7% | 99.3% | 104% (inactive) | 95.7% (inactive) | 95.2% (inactive) | 94.8% | 94.4% |
| Cc1ccc(-c2nnc(NC(=O)c3ccc([N+](=O)[O-])o3)o2)c(C)c1 | 101% (inactive) | 99.3% | 99.8% | 161% (active) | 133% | 160% | 108% (inactive) | 92.3% (inactive) | 95.8% (inactive) | 99.3% | 91.5% |
| CCS(=O)(=O)N1N=C(c2ccc(NS(C)(=O)=O)cc2)CC1c1ccccc1 (stereo not drawn) | 99.8% (inactive) | 98.4% | 99% | 101% (inactive) | 104% | 99.5% | 108% (inactive) | 106% (inactive) | 101% (inactive) | 103% | 103% |
| COC(=O)NC1CCC(CC2CCC(NC(=O)OC)CC2)CC1 (stereo not drawn) | 99% (inactive) | 98.9% | 99.4% | 92.8% (inactive) | 92.8% | 92.9% | 100% (inactive) | 94.7% (inactive) | 103% (inactive) | 105% | 103% |
| O=S(=O)(c1ccc(NC(=S)N/N=C/c2cccc(Oc3ccccc3)c2)cc1)N1CCOCC1 | 97.8% (inactive) | 98.6% | 97.3% | 94.9% (inactive) | 93.5% | 96.2% | 105% (inactive) | 106% (inactive) | 102% (inactive) | 103% | 103% |
| COc1ccccc1OCC(=O)Sc1ccc(C)cc1 | 95.3% (inactive) | 96.7% | 92.3% | 113% (inactive) | 110% | 113% | 120% (inactive) | 99.3% (inactive) | 97.2% (inactive) | 99.3% | 93.8% |
| C/C(=N\NC(=O)c1cc2ccccc2cc1O)c1ccccn1 | 106% (inactive) | 103% | 98.1% | 234% (active) | 147% | 231% | 126% (inactive) | 109% (inactive) | 132% (inactive) | 113% | 120% |
| CN(Cc1ccccc1)S(=O)(=O)c1ccc(C(=O)Nc2nnc(C3CC3)o2)cc1 | 103% (inactive) | 102% | 105% | 98.2% (inactive) | 99.1% | 97.3% | 96.8% (inactive) | 99.2% (inactive) | 102% (inactive) | 103% | 102% |
| O=[N+]([O-])c1ccc(-c2cn3nc(-c4ccccc4)c(-c4ccccc4)nc3n2)cc1 | 102% (inactive) | 101% | 96.2% | 115% (inactive) | 115% | 114% | 227% (active) | 106% (inactive) | 109% (inactive) | 106% | 108% |
| Oc1ccccc1/C=N/c1c(-c2ccco2)nc2ccccn12 | 99.5% (inactive) | 98.1% | 100% | 93.8% (inactive) | 97.2% | 97.2% | 100% (inactive) | 102% (inactive) | 102% (inactive) | 99.7% | 102% |
| COc1ccc(-c2noc(CCCc3ccccc3)n2)cc1OC | 101% (inactive) | 98.7% | 100% | 96.2% (inactive) | 98.7% | 98.3% | 104% (inactive) | 104% (inactive) | 95.2% (inactive) | 94.8% | 96.6% |
| COc1ccc(NC(=O)Nc2ccon2)c(OC)c1 | 101% (inactive) | 102% | 99.5% | 95.7% (inactive) | 94.2% | 95.2% | 99% (inactive) | 106% (inactive) | 103% (inactive) | 99.2% | 101% |
| O=C(Nc1cc(Sc2ccccn2)cc([N+](=O)[O-])c1)c1cccc(F)c1 | 96.9% (inactive) | 96.1% | 95.9% | 101% (inactive) | 96% | 102% | 106% (inactive) | 95.7% (inactive) | 97.2% (inactive) | 95.8% | 94.9% |
| Cc1ccc(NC(=S)N(CCCN2CCOCC2)Cc2cccs2)c(C)c1 | 97.6% (inactive) | 97.8% | 97.9% | 102% (inactive) | 104% | 101% | 99.5% (inactive) | 96% (inactive) | 99.3% (inactive) | 100% | 98% |
| O=C(N/N=C\c1ccc(F)cc1)c1cc(OCC(F)(F)F)ccc1OCC(F)(F)F | 99.1% (inactive) | 99.3% | 99.2% | 100% (inactive) | 95% | 99.5% | 102% (inactive) | 105% (inactive) | 105% (inactive) | 106% | 103% |
| O=C(CCc1nc(-c2ccccc2)no1)Nc1cc(C(F)(F)F)ccc1Cl | 105% (inactive) | 105% | 103% | 91.9% (inactive) | 91% | 92% | 105% (inactive) | 102% (inactive) | 112% (inactive) | 108% | 110% |
| COc1ccc(Br)cc1/C=N/NC(=O)Cn1nnnc1N | 99.2% (inactive) | 97.6% | 103% | 99.2% (inactive) | 97.6% | 100% | 109% (inactive) | 95.8% (inactive) | 104% (inactive) | 103% | 106% |

| SMILES | GFP response vs DMSO [1] | GFP response vs DMSO [1, 6] | GFP response vs DMSO [1, 7] | GFP response relative to DMSO [2] | GFP response relative to DMSO [2, 8] | GFP response relative to DMSO [2, 9] | GFP response vs DMSO [3] | GFP response, % of DMSO [4] | GFP response, % of DMSO [5] | GFP response, % of DMSO [5, 6] | GFP response, % of DMSO [5, 7] |
| --- | --- | --- | --- | --- | --- | --- | --- | --- | --- | --- | --- |
| Cc1cc(N2CCN(C(=O)c3ccco3)CC2)n2ncc(-c3ccccc3)c2n1 | 108% (inactive) | 90.8% | 101% | 108% (inactive) | 96% | 105% | 116% (inactive) | 106% (inactive) | 118% (inactive) | 95.8% | 107% |
| COc1ccc(C2CC(c3c(-c4ccccc4)c4cc(Cl)ccc4[nH]c3=O)=NN2S(C)(=O)=O)cc1 (stereo not drawn) | 100% (inactive) | 99.1% | 102% | 99.2% (inactive) | 97.6% | 97.2% | 100% (inactive) | 99.9% (inactive) | 99.7% (inactive) | 101% | 99.7% |
| CCOC(=O)Cc1csc(NC(=O)c2sc3nc4c(C)cc(C)cc4cc3c2N)n1 | 104% (inactive) | 96.7% | 97.7% | 84.2% (inactive) | 89.5% | 92.1% | 109% (inactive) | 97.2% (inactive) | 115% (inactive) | 110% | 118% |
| Cc1ccc2[nH]c(C)c(/C=C/c3cc[n+](C)cc3)c2c1 | 118% (inactive) | 120% | 117% | 198% (active) | 210% | 190% | 268% (active) | 122% (inactive) | 223% (active) | 241% | 211% |
| CCC(=O)Nc1cccc(C(=O)/C=C/c2cc(Br)ccc2OC)c1 | 98.8% (inactive) | 99.2% | 97.7% | 103% (inactive) | 98.7% | 110% | 104% (inactive) | 97.2% (inactive) | 93.9% (inactive) | 94.8% | 91.2% |
| CC(C)n1c(=S)[nH]c2c1c(=O)[nH]c(=O)n2C | 98.8% (inactive) | 97.3% | 99.8% | 99.8% (inactive) | 102% | 101% | 100% (inactive) | 104% (inactive) | 100% (inactive) | 99.7% | 102% |
| CC1=NOC(=O)/C1=C\c1ccc(-c2cc(Cl)ccc2Cl)o1 | 97.1% (inactive) | 93.9% | 91.6% | 195% (active) | 176% | 186% | 118% (inactive) | 100% (inactive) | 114% (inactive) | 121% | 102% |
| OC1(c2ccc(F)cc2)CSC(=Nc2cccnc2)N1Cc1ccco1 (stereo not drawn) | 98% (inactive) | 99.6% | 98.7% | 102% (inactive) | 99.7% | 104% | 110% (inactive) | 104% (inactive) | 108% (inactive) | 106% | 108% |
| COc1ccc(CCNC2=C(Cl)C(=O)N(CCc3ccc(OC)c(OC)c3)C2=O)cc1OC | 99.1% (inactive) | 98.5% | 99.3% | 100% (inactive) | 99.3% | 100% | 108% (inactive) | 101% (inactive) | 95% (inactive) | 98.3% | 93.3% |
| O=C1C2C3C=CC(CO)(O3)C2C(=O)N1c1ccccc1-c1ccccc1 (stereo not drawn) | 113% (inactive) | 117% | 110% | 135% (inactive) | 128% | 132% | 126% (inactive) | 109% (inactive) | 124% (inactive) | 132% | 113% |
| O=C(c1ccccc1F)N1CCN(c2cccc(C(F)(F)F)c2)CC1 | 98.2% (inactive) | 97.6% | 96.5% | 97.7% (inactive) | 101% | 96.4% | 108% (inactive) | 106% (inactive) | 95.8% (inactive) | 97.6% | 94.9% |
| CCOc1ccc(N2C(=O)CC(SCCN)C2=O)cc1 (stereo not drawn) | 97.6% (inactive) | 98.9% | 96.6% | 97.9% (inactive) | 99.2% | 97.2% | 105% (inactive) | 92.3% (inactive) | 98.3% (inactive) | 99.1% | 98.5% |
| CCCCOc1c(Br)cc(/C=C2\N=C(C)OC2=O)cc1OCC | 97.8% (inactive) | 98.4% | 97.7% | 106% (inactive) | 102% | 106% | 100% (inactive) | 101% (inactive) | 98.3% (inactive) | 99.1% | 98.5% |
| CCOC(=O)c1cc2c(=O)n3ccccc3nc2n(CCOC)c1=NC(=O)C(C)(C)C | 99.4% (inactive) | 99.1% | 97.3% | 94.4% (inactive) | 92.6% | 94.1% | 99% (inactive) | 103% (inactive) | 94.4% (inactive) | 93.8% | 93.2% |
| O=C(CN1CCCC1)Nc1cc(C(F)(F)F)cc(C(F)(F)F)c1 | 101% (inactive) | 110% | 100% | 98.9% (inactive) | 102% | 98.4% | 68.3% (inactive) | 102% (inactive) | 98.6% (inactive) | 99.3% | 97.1% |
| CCOC(=O)Cc1csc(NC(=O)CSc2nnc(-c3ccc(C)cc3)o2)n1 | 101% (inactive) | 98.8% | 101% | 103% (inactive) | 101% | 101% | 104% (inactive) | 104% (inactive) | 104% (inactive) | 98.3% | 105% |
